Results on nine compounds are retold here after ChEMBL document CHEMBL4017532, “Multifunctional Hybrid Compounds Derived from 2-(2,5-Dioxopyrrolidin-1-yl)-3-methoxypropanamides with Anticonvulsant and Antinociceptive Properties” (J Med Chem, 2017).

For orientation: TD50 means the dose at which the toxic effect under study appears in half of the subjects. One may read the inhibition in vivo as how much of the control response was suppressed. In general, ED50 refers to the midpoint of the dose-response relation.

Calls of active or inactive are those of the source.

The subject of data set [1] is Mus musculus. The data set is described as follows: Anticonvulsant activity in Albino Swiss CD-1 mouse assessed as protection against maximal electroshock-induced seizures by measuring time to peak effect at 100 mg/kg, ip pretreated up to 2 hrs followed by 50 Hz current induction for […]. The class given is functional.
Data set [2] deals with Mus musculus. Nature of the data set: Anticonvulsant activity in Albino Swiss CD-1 mouse assessed as inhibition of pentylenetetrazole-induced seizures by measuring time to peak effect at 100 mg/kg, ip administered up to 2 hrs prior to PTZ induction measured for 30 mins. Format: functional.
A short description of data set [3]: Neurotoxicity in ip dosed Albino Swiss CD-1 mouse assessed as induction of motor impairment measured up to 60 secs by chimney test. Conditions: in vivo. Format: toxicity, organism-based. Put shortly:
(§1)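 Acute neurological toxicity after ip dosing (1% Tween 80 suspension) was assessed in the mouse chimney test. TD50 with 95% confidence limits was derived by probit analysis. Protective index is TD50 from the chimney test divided by ED50 from the MES, scPTZ or 6 Hz test.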

Data set [4] deals with Mus musculus. Nature of the data set: Antinociceptive activity in Albino Swiss CD-1 mouse assessed as inhibition of formalin-induced neurogenic pain response at 100 mg/kg, ip administered 30 mins before formalin injection measured up to 5 mins relative to control. Format: functional. Conditions: Swiss CD-1, ip. Put shortly:
(§2)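 Male CD-1 mice were given test agents ip 30 min before subcutaneous intraplantar formalin. Doses were 12.5, 25 or 50 mg/kg, or 100, 150 or 200 mg/kg for the reference. Vehicle was 1% Tween 80 at 10 mL/kg. Paw licking time was recorded in phase I (0–5 min) and phase II (15–30 min). Data are mean ± SEM of 8–10 mice, by Dunnett's test. ED50 was obtained by log-probit analysis with 95% confidence limits.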

Data set [5] deals with Mus musculus. The data set is described as follows: Antinociceptive activity in Albino Swiss CD-1 mouse assessed as inhibition of formalin-induced neurogenic pain response at 150 mg/kg, ip administered 30 mins before formalin injection measured up to 5 mins relative to control. The class given is functional. The settings on record: Swiss CD-1, ip. Put shortly:
as §2

The subject of data set [6] is Mus musculus. The data set is described as follows: Antinociceptive activity in Albino Swiss CD-1 mouse assessed as inhibition of formalin-induced neurogenic pain response at 200 mg/kg, ip administered 30 mins before formalin injection measured up to 5 mins relative to control. Conditions: Swiss CD-1, ip. Format: functional. In a few lines: as §2
The subject of data set [7] is Mus musculus. The data set is described as follows: Antinociceptive activity in Albino Swiss CD-1 mouse assessed as inhibition of capsaicin-induced nociception by measuring time spent licking injected paw at 200 mg/kg, ip administered 30 mins mins prior to capsaicin challenge measured for 5 mins relative to control. Format: functional. The settings on record: Swiss CD-1, ip. In a few lines:
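Mice (male CD-1, 18–25 g) were pretreated ip 30 min before intraplantar capsaicin. Doses were 25, 50 or 100 mg/kg, or 100, 150 or 200 mg/kg for the reference. Vehicle was 1% Tween 80 at 10 mL/kg. Duration of nociceptive response was scored over 5 min after injection. Data are mean ± SEM of 8–10 mice, by one-way ANOVA with Dunnett's test against vehicle.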

Data set [8] relates to Mus musculus. Nature of the data set: Antiallodynic activity in oxaliplatin-induced Albino Swiss CD-1 mouse model of peripheral neuropathy assessed as elevation in pain sensitivity threshold at 50 mg/kg, ip administered 30 mins prior to oxaliplatin challenge relative to control. Format: functional. Put shortly:
(§3)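 Male CD-1 mice, 18–25 g, that had developed oxaliplatin-induced tactile allodynia were dosed ip 30 min before testing. Doses were 25, 50 or 100 mg/kg, or 50, 100 or 150 mg/kg for the reference. Vehicle was 1% aqueous Tween 80. Paw-withdrawal force was measured by von Frey filaments. Data are mean ± SEM, analysed by repeated-measures ANOVA with Dunnett's test against oxaliplatin plus vehicle mice.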

Data set [9] concerns Mus musculus. Nature of the data set: Antiallodynic activity in oxaliplatin-induced Albino Swiss CD-1 mouse model of peripheral neuropathy assessed as elevation in pain sensitivity threshold at 100 mg/kg, ip administered 30 mins prior to oxaliplatin challenge relative to control. The class given is functional. Put shortly:
as §3

The test system of data set [10] is Mus musculus. Nature of the data set: Antiallodynic activity in oxaliplatin-induced Albino Swiss CD-1 mouse model of peripheral neuropathy assessed as elevation in pain sensitivity threshold at 150 mg/kg, ip administered 30 mins prior to oxaliplatin challenge relative to control. Format: functional. Put shortly:
as §3

For data set [11], the system named is Mus musculus. Nature of the data set: Analgesic activity in Albino Swiss CD-1 mouse assessed as increase in pain response latency administered at 150 mg/kg, ip treated up to 90 mins prior to tet by hot plate assay. Format: functional, organism-based. Put shortly:
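Male CD-1 mice, 18–25 g, 6–12 per group, given test agents as 1% aqueous Tween 80 suspension ip. Doses were 50, 100 or 150 mg/kg, with morphine hydrochloride at 4 mg/kg as reference. Mice were placed on the hot plate 15, 30, 45, 60 and 90 min after dosing, and latency to pain reaction was recorded.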
On the technique in general: Hot-plate and tail-flick tests time the reaction to a heat stimulus.

Data set [12] is described as follows: Retention time of the compound by LC-MS method.
For data set [13], the system named is Mus musculus. Nature of the data set: Anticonvulsant activity in Albino Swiss CD-1 mouse assessed as protection against 6 Hz current-induced seizure at 100 mg/kg, ip pretreated up to 2 hrs followed by 6 Hz current induction for 3 secs relative to control. Format: functional.
The next data set addresses Cytochrome P450 3A4 (Homo sapiens, UniProt P08684). The data set is described as follows: Inhibition of human CYP3A4 assessed as reduction in luciferin-PPXE conversion to D-luciferin at 12.5 to 25 uM by luminescence assay. The class given is ADME. Put shortly: (§4)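 P450-Glo luminescence assays used recombinant human CYP3A4 or CYP2D6 with conversion of luciferin-PPXE to D-luciferin. Ketoconazole (CYP3A4) and quinidine (CYP2D6) served as reference inhibitors.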

For the next data set, the target named is Cytochrome P450 2D6 (Homo sapiens, UniProt P10635). The data set is described as follows: Inhibition of human CYP2D6 assessed as reduction in luciferin-PPXE conversion to D-luciferin at 12.5 to 25 uM by luminescence assay. The class given is ADME. In a few lines: as §4
Cytochrome P450 2D6, sequence (P10635 whole entry): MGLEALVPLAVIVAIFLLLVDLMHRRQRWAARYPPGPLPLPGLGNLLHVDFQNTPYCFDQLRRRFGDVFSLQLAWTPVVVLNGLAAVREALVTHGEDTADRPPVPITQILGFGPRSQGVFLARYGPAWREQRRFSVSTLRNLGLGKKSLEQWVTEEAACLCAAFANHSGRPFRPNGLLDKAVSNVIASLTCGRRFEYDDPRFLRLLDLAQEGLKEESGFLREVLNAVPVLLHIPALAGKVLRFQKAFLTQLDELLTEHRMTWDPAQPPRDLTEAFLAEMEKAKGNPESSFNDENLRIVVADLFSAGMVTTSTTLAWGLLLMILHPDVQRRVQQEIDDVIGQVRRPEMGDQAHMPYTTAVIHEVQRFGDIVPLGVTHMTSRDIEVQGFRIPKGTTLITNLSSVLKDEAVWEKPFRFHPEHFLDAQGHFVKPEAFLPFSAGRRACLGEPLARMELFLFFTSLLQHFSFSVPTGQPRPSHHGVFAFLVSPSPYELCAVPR
Data set [14] has as its system Mus musculus. Nature of the data set: Anticonvulsant activity in Albino Swiss CD-1 mouse assessed as inhibition of pentylenetetrazole-induced seizures at 100 mg/kg, ip administered up to 2 hrs prior to PTZ induction measured after 30 mins relative to control. The class given is functional. Also noted: scale not given: the % may be the effect or the level left.
Data set [15] relates to Liver. Nature of the data set: Drug level in human liver microsomes treated with 1-{1-[4-(4-Trifluoromethylphenyl)piperazin-1-yl]-3-methoxy-1-oxopropan-2-yl}pyrrolidine-2,5-dione preincubated for 5 mins followed by NADPH addition measured after 2 hrs by LC-MS method. The class given is ADME, microsome. (In general: Liver microsomes are a subcellular fraction often used to study metabolism.)

Data set [16] relates to Liver. The data set is described as follows: Drug level in human liver microsomes treated with 1-{1-[4-(3-Trifluoromethylphenyl)piperazin-1-yl]-3-methoxy-1-oxopropan-2-yl}pyrrolidine-2,5-dione preincubated for 5 mins followed by NADPH addition measured after 2 hrs by LC-MS method. Format: ADME, microsome.
The subject of data set [17] is Mus musculus. The data set is described as follows: Anticonvulsant activity in ip dosed Albino Swiss CD-1 mouse assessed as protection against maximal electroshock-induced seizures pretreated up to 2 hrs followed by 50 Hz current induction for […] measured at time to peak effect. The class given is functional. Conditions: Swiss CD-1, ip.
In data set [18] the test system is Mus musculus. Nature of the data set: Anticonvulsant activity in Albino Swiss CD-1 mouse assessed as protection against maximal electroshock-induced seizures at 100 mg/kg, ip pretreated up to 2 hrs followed by 50 Hz current induction for […] relative to control. The class given is functional.
The subject of data set [19] is Mus musculus. The data set is described as follows: Anticonvulsant activity in ip dosed Albino Swiss CD-1 mouse assessed as protection against 32 mA current-induced seizure treated up to 2 hrs prior to 6-Hz current induction measured at time to peak effect. The class given is functional. Conditions: Swiss CD-1, ip.
Data set [20] relates to Mus musculus. Nature of the data set: Protection index, ratio of TD50 for neurotoxicity in ip dosed Albino Swiss CD-1 mouse to ED50 for ip dosed maximal electroshock induced seizure Albino Swiss CD-1 mouse. In a few lines: as §1
A general note: In the maximal electroshock model the usual endpoint is tonic extension of the hind limbs.

Data set [21] deals with Mus musculus. Nature of the data set: Protection index, ratio of TD50 for neurotoxicity in ip dosed Albino Swiss CD-1 mouse to ED50 for ip dosed Albino Swiss CD-1 mouse model of 6 Hz-induced siezures. Put shortly: as §1
In data set [22] the test system is Mus musculus. The data set is described as follows: Analgesic activity in Albino Swiss CD-1 mouse assessed as increase in pain response latency administered at 4 mg/kg, ip treated up to 90 mins prior to tet by hot plate assay. The class given is functional, organism-based. In a few lines: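 Adult male Albino Swiss CD-1 mice (18−25 g), 6−12 per group, each used once. Drug given ip suspended in 1% aqueous Tween 80; vehicle controls received Tween 80. Mice were put back on the hot plate at 15, 30, 45, 60 and 90 min after dosing, and latency to pain reaction was recorded. Data are means ± SEM, analysed by ANOVA with post hoc tests.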

In data set [23] the test system is Liver. Nature of the data set: Drug level in human liver microsomes treated with 1-{1-[4-(3-Chlorophenyl)piperazin-1-yl]-3-methoxy-1-oxopropan-2-yl}pyrrolidine-2,5-dione preincubated for 5 mins followed by NADPH addition measured after 2 hrs by LC-MS method. Format: ADME, microsome.
Data set [24] concerns Mus musculus. Nature of the data set: Anticonvulsant activity in Albino Swiss CD-1 mouse assessed as protection against 6 Hz current-induced seizure at 100 mg/kg, ip pretreated up to 0.5 hrs followed by 6 Hz current induction for 3 secs relative to control. Format: functional.

Cytochrome P450 3A4, sequence (P08684 whole entry): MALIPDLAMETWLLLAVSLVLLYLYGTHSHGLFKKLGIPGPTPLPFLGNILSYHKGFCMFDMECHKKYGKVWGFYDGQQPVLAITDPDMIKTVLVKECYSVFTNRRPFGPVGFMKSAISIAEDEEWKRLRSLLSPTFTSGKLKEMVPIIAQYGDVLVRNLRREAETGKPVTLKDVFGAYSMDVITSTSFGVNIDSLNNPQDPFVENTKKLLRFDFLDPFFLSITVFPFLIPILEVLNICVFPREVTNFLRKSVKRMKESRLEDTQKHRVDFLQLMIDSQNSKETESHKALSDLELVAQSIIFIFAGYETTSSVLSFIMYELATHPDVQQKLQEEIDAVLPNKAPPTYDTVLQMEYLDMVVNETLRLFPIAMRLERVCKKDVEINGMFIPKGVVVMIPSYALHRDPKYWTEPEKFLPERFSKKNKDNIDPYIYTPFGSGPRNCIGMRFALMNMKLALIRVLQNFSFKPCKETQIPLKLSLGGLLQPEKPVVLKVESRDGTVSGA

`CCCC(CCC)C(=O)O` [VALPROIC ACID]: the Time with Mus musculus [1] and with Mus musculus [2] was 0.5 h in each case. Moreover, the TD50 at 1 min in data set [3] turned out to be 373 mg/kg. Moreover, the inhibition in vivo at 100 mg/kg in the data set with Mus musculus [4] worked out at 15.7%. In addition, the inhibition in vivo at 150 mg/kg with Mus musculus [5] was determined as 25.8%. Also, the inhibition in vivo at 200 mg/kg with Mus musculus [6] was 29.2%; in the data set with Mus musculus [7], 42.2%. Further, the figures for the Activity in the data set on Mus musculus [8], with Mus musculus [9] and with Mus musculus [10] were 105%, 121% and 151.5%, respectively. Moreover, in the data set on Mus musculus [11], the outcome was inactive.
The compound `COCC(C(=O)N1CCN(c2cccc(C(F)(F)F)c2)CC1)N1C(=O)CCC1=O` (stereo not given) came in with a Retention time in data set [12] of 6.08 min. The Activity result with Mus musculus [13] is recorded as “<=75%”; in the data set on Mus musculus [14] it was 50%. For the same compound, the “inhibition (INH)” value at Cytochrome P450 3A4 and on Cytochrome P450 2D6 was “Not Active” each time.
In [12], `COCC(C(=O)N1C=CN(c2ccc(C(F)(F)F)cc2)CC1)N1C(=O)CCC1=O` (stereo not given) yielded a Retention time of 6.23 min. Besides, the Drug metabolism result in the data set on Liver [15] is “Metabolite_Detected”.
In data set [12], `COCC(C(=O)N1C=CN(c2cccc(C(F)(F)F)c2)CC1)N1C(=O)CCC1=O` (stereo not given) returned a Retention time of 6.33 min. The Drug metabolism entry in the data set on Liver [16] is listed as “Metabolite_Detected”.
For the compound `COCC(C(=O)N1CCN(c2cccc(Cl)c2)CC1)N1C(=O)CCC1=O` (stereo not given), the Retention time in [12] came to 5.72 min. The 50% effective dose (ED50) with Mus musculus [17] lay in the range of 79.7 to 87 mg/kg; in the data set with Mus musculus [19], 26.1 to 32.7 mg/kg. For the same compound, the Activity result with Mus musculus [13] and in the data set with Mus musculus [18] was “<=75%” each time. For the same compound, in the data set with Mus musculus [1], the Time lay within 0.25 to 0.5 h. The “Ratio TD50/ED50” value in the data set with Mus musculus [20] is 2.4 - 2.6; in the data set with Mus musculus [21], 6.9 - 7.3. In addition, the TD50 at 1 min in data set [3] lay within 192 to 226 mg/kg. At Cytochrome P450 3A4, the “inhibition (INH)” value is reported as “Not Active”.
For the compound `CN1CC[C@]23c4c5ccc(O)c4O[C@H]2[C@@H](O)C=C[C@H]3[C@H]1C5`, in the data set on Mus musculus [22], the result was Active.
`COCC(C(=O)N1C=CN(c2cccc(Cl)c2)CC1)N1C(=O)CCC1=O` (stereo not given) returned a Retention time in data set [12] of 6.04 min. Further, in the data set on Liver [23], the Drug metabolism result is listed as “Metabolite_Detected”.
For the compound `O=C(C(CO)N1C(=O)CCC1=O)N1CCN(c2ccc(C(F)(F)F)cc2)CC1` (stereo not given), the Efficacy in the data set with Mus musculus [24] worked out at 50%.
On the same count and under the same terms, with `O=C(C(CO)N1C(=O)CCC1=O)N1CCN(c2cccc(C(F)(F)F)c2)CC1` (stereo not given) the figure was 50%.
